Results: PMC6397583 (Proceedings of the National Academy of Sciences of the …, 2019)

System: E. coli MC1000
Experiment: Transmission electron microscopy of peptide-treated bacteria
Type: cell-based, Escherichia coli
Details: 6 × 10^8 cfu E. coli MC1000, 200 µg/mL peptide, 2 h
In short: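 Bacteria (6 × 10^8 cfu) were exposed to each test peptide (α-defensin or its fragments) at 200 µg/mL for 2 h. They were then fixed and cut into 30-nm sections. Cell envelope and membrane phenotypes were examined by transmission electron microscopy.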

| Substance | phenotype of peptide-treated bacteria (TEM) |
| --- | --- |
| LYRLCCR [HD-5_26–32] | small vesicular structures inside the bacteria |
| CATRESLSGVCEISGRLY [HD-5_10–27] | only minor damage in some bacteria while the majority remained unaffected |
